# Activity calls are given as the source filed them. The rule behind the calls is not given here.
# Experiments:
# [1] = target: T1, Extracellular calcium-sensing receptor (Homo sapiens, UniProt P41180); assay: Inhibition of CaSR expressed in CHO cells incubated with compound for 10 mins measured after 1 hr by [35S]GTPgammaS binding assay; type: functional, cell-based
# T1 sequence (P41180 whole entry): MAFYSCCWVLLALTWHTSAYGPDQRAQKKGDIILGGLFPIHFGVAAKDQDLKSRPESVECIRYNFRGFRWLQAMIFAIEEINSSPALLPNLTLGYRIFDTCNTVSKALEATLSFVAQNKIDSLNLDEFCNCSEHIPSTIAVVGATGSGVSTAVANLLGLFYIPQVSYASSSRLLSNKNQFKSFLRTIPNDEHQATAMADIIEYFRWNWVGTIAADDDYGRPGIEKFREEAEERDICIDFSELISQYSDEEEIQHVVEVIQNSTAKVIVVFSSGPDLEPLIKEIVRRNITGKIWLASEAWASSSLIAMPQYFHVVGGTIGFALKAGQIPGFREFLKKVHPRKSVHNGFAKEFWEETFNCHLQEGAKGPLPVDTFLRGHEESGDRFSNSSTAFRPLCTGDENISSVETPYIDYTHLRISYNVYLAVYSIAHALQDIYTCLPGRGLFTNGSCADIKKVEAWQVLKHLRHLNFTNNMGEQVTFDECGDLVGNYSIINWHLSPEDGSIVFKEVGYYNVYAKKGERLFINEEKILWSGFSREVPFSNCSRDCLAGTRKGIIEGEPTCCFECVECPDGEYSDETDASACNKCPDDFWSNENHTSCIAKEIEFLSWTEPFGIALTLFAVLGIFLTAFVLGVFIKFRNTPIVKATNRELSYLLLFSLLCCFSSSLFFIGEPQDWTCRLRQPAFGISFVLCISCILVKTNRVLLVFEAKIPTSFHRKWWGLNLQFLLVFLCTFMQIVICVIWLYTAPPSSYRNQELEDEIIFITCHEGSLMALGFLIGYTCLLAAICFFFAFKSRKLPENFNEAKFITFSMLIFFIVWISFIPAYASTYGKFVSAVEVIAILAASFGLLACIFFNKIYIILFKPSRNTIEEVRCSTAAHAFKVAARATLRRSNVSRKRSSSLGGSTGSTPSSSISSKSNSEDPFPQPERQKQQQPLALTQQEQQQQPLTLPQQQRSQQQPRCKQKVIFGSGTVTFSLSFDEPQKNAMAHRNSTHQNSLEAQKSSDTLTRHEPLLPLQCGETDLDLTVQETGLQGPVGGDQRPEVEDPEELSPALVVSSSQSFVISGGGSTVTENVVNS
# Procedure, shortened: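 Membranes from CaSR-expressing CHO cells preincubated with compound for 10 min. Binding then run 1 h at room temperature in 20 mM HEPES pH 7.4, 100 mM NaCl, 1 mM MgCl2, 167 μg/mL DTT, 5 μM GDP, 0.4 nM [35S]GTPγS and 6 mM CaCl2. Samples filtered through GF/C and washed with PBS; radioactivity counted by scintillation. IC50 obtained by nonlinear regression.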
# [2] = Metabolic stability in rat hepatic microsomes after 20 mins by HPLC/MS analysis; type: ADME; conditions: liver microsomes, read-out: Stability
# Procedure, shortened: (§1)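 Hepatic microsomes, 0.2 mg/mL protein, in 50 mmol/L potassium phosphate pH 7.4 with […] test compound. An NADPH-generating system (MgCl2, glucose-6-phosphate, β-NADP+, G6PDH) added at 10% of the reaction volume. Incubated at 37 °C for 0 and 20 min.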
# [3] = Metabolic stability in human hepatic microsomes after 20 mins by HPLC/MS analysis; type: ADME; conditions: liver microsomes, read-out: Stability; procedure, shortened: as §1
# [4] = Thermodynamic solubility of the compound in aqueous buffer containing 20 mmol/L sodium glycochenodeoxycholate at pH 6.8 by HPLC analysis; type: physicochemical; conditions: aqueous buffer with 20 mmol/L sodium glycochenodeoxycholate
# Procedure, shortened: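 Compound added to pH 6.8 aqueous buffer containing 20 mmol/L sodium glycochenodeoxycholate; after incubation, precipitate removed by filtration and filtrate concentration determined by HPLC.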
# [5] = system: Caco-2; assay: Apparent permeability across apical to basolateral side in human Caco2 cells at 10 umol/L; type: ADME, cell-based; conditions: caco-2, 10 µM
# Procedure, shortened: (§2)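 Confluent Caco-2 monolayers on collagen-coated polycarbonate Transwell membranes. Buffer is HBSS with 10 mmol/L HEPES, 15 mmol/L glucose and 1% BSA, pH 7.3-7.5. Compound at 10 μmol/L dosed apically (A-to-B) or basolaterally (B-to-A), 37 °C, 5% CO2. Receivers sampled at 1 and 2 h. Lucifer yellow integrity check and cell-free blank run. LC/MS/MS read-out; Papp calculated; duplicates.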
# [6] = system: Caco-2; assay: Apparent permeability across apical to basolateral side of human Caco2 cells at 10 umol/L; type: ADME, cell-based; conditions: caco-2, 10 µM, in the assay text read “basolateral to apical” for “apical to basolateral”; procedure, shortened: as §2
# [7] = system: Rattus norvegicus; assay: Increase of PTH level in rat plasma at 10 mg/kg, po after 2 hrs by ELISA; type: functional, organism-based; parameters: dose 10 mg/kg
# [8] = system: Rattus norvegicus; assay: Increase of PTH level in rat plasma at 10 mg/kg, po after 30 mins by ELISA; type: functional
# [9] = Cmax in Crl:CD(SD) rat at 10 mg/kg, po; type: ADME, organism-based; parameters: dose 10 mg/kg, route oral; conditions: in vivo
# Procedure, shortened: (§3)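 Nonfasted female Crl:CD(SD) rats, 12 weeks old, n = 3, given 10 mg/kg orally as a 0.5% methylcellulose suspension. Plasma collected at 0.25, 0.5, 1, 2, 4, 8 and 24 h, deproteinized with acetonitrile, diluted with 0.01 mol/L ammonium acetate. Drug measured by HPLC on an ODS column, ammonium acetate/acetonitrile 3/7, 40 °C, UV 262 nm.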
# [10] = Tmax in Crl:CD(SD) rat at 10 mg/kg, po; type: ADME, organism-based; parameters: dose 10 mg/kg, route oral; conditions: in vivo; procedure, shortened: as §3
# [11] = AUC (0 to 24 hrs) in Crl:CD(SD) rat at 10 mg/kg, po; type: ADME, organism-based; parameters: time < 24 hr, dose 10 mg/kg, route oral; conditions: plasma; procedure, shortened: as §3
# [12] = Mean residence time in Crl:CD(SD) rat at 10 mg/kg, po; type: ADME, organism-based; parameters: dose 10 mg/kg, route oral; conditions: in vivo; procedure, shortened: as §3
# [13] = system: Rattus norvegicus; assay: Induction of bone formation in osteopenic ovariectomized CD(SD)IGS rat model assessed as plasma osteocalcin level at 10 mg/kg, po administered once daily for 3 months measured after 2 months by RIA (reference value: 21.1+/- 2.4 ng/ml); type: functional
# [14] = system: Rattus norvegicus; assay: Induction of bone formation in osteopenic ovariectomized CD(SD)IGS rat model assessed as distal femur BMD at 10 mg/kg, po administered once daily for 3 months measured after 1 day last post treatment (reference value: 622+/- 7 mg/cm3); type: functional
# [15] = system: Rattus norvegicus; assay: Induction of bone formation in osteopenic ovariectomized CD(SD)IGS rat model assessed as proximal tibia bone mineral density at 10 mg/kg, po administered once daily for 3 months measured after 1 day last post treatment (reference value: 649+/- 8 mg/cm3); type: functional
Compound,IC50 [1] [nM],solubility thermodynamic [4] [µg/mL],also measured
CCC(CC)(NC(=O)c1cnn2c1NC(c1ccccc1)CC2(C)C)c1ccc(Cl)cc1 (stereo not drawn),7.4,54,microsomal CLint [2]: 57 µL/min/mg; microsomal CLint [3]: 18 µL/min/mg; Papp [5]: 52.6 10^-6 cm/s; Papp [6]: 36.8 10^-6 cm/s
CCC(CC)(NC(=O)c1cnn2c1NC(c1ccccc1)CC2(C)C)c1ccc(Cl)cc1.O=S(=O)(O)O (stereo not drawn),,202,
CCC(CC)(NC(=O)c1cnn2c1NC(c1ccccc1)CC2(C)C)c1ccc(Cl)cc1.CS(=O)(=O)O (stereo not drawn),,164,
CCC(CC)(NC(=O)c1cnn2c1NC(c1ccccc1)CC2(C)C)c1ccc(OC(C)=O)cc1 (stereo not drawn),31,,
CCC(CC)(NC(=O)c1cnn2c1NC(c1ccccc1)CC2(C)C)c1ccc(C)cc1 (stereo not drawn),5.5,15.6,microsomal CLint [2]: 164 µL/min/mg; microsomal CLint [3]: 122 µL/min/mg
CC(=O)O.CCC(CC)(NC(=O)c1cnn2c1NC(c1ccccc1)CC2(C)C)c1ccc(Cl)cc1 (stereo not drawn),,202,
CCC(CC)(NC(=O)c1cnn2c1NC(c1ccccc1)CC2(C)C)c1ccc(COC(C)=O)cc1 (stereo not drawn),14,,
CCC(CC)(NC(=O)c1cnn2c1NC(c1ccccc1)CC2(C)C)c1ccc(C)cc1 (racemic),,,Activity [7]: inactive
CCC(CC)(NC(=O)c1cnn2c1NC(c1ccccc1)CC2(C)C)c1cccc(F)c1 (stereo not drawn),25,,
CCC(CC)(NC(=O)c1cnn2c1N[C@@H](c1ccccc1)CC2(C)C)c1ccc(C)cc1,2.3,,
CCC(CC)(NC(=O)c1cnn2c1NC(c1ccccc1)CC2(C)C)c1ccccc1F (stereo not drawn),12,,
CCCC(CCC)(NC(=O)c1cnn2c1NC(c1ccccc1)CC2(C)C)c1ccc(C(F)(F)F)cc1 (stereo not drawn),4.4,,
CCCCC(CCCC)(NC(=O)c1cnn2c1NC(c1ccccc1)CC2(C)C)c1ccc(C(F)(F)F)cc1 (stereo not drawn),23,,
CCC(CC)(NC(=O)c1cnn2c1NC(c1ccccc1)CC2(C)C)c1ccc(OCc2ccccc2)cc1 (stereo not drawn),8.5,24.3,microsomal CLint [2]: 24 µL/min/mg; microsomal CLint [3]: 48 µL/min/mg
CCC(CC)(NC(=O)c1cnn2c1NC(c1ccccc1)CC2(C)C)c1ccc(C)cc1.CS(=O)(=O)O (stereo not drawn),,118,
CCC(CC)(NC(=O)c1cnn2c1NC(c1ccccc1)CC2(C)C)c1ccc(F)cc1 (stereo not drawn),7.3,8.5,microsomal CLint [2]: 129 µL/min/mg; microsomal CLint [3]: 89 µL/min/mg

Compound,IC50 [1] [nM],solubility thermodynamic [4] [µg/mL],also measured
CCC(CC)(NC(=O)c1cnn2c1N[C@H](c1ccccc1)CC2(C)C)c1ccc(C)cc1,31,,
CCOC(=O)c1ccc(C(CC)(CC)NC(=O)c2cnn3c2NC(c2ccccc2)CC3(C)C)cc1 (stereo not drawn) [listing 1 of 2 here],5.2,5.4,
CCC(CC)(NC(=O)c1cnn2c1NC(c1ccccc1)CC2(C)C)c1ccc(OC)cc1 (stereo not drawn),6.6,59.6,microsomal CLint [2]: 158 µL/min/mg; microsomal CLint [3]: 67 µL/min/mg
O=C(NCc1ccc(C(F)(F)F)cc1)c1cnn2c1N[C@H](c1ccccc1)C[C@@H]2C(F)(F)F,2900,,
CCC(CC)(NC(=O)c1cnn2c1NC(c1ccccc1)CC2(C)C)c1ccc(C)cc1.Cl (racemic),4.9,140,Papp [5]: 58.9 10^-6 cm/s; Papp [6]: 42.7 10^-6 cm/s; Activity [8]: 120 pg/mL; Cmax [9]: 374 ng/mL; Tmax [10]: 0.67 h; AUC(0-t) at 24 h [11]: 2460 ng·h/mL; MRT [12]: 5.65 h; Activity [13]: 28.4 ng/mL; Activity [14]: 660 mg/cm3; Activity [15]: 700 mg/cm3
CC1(C)CC(c2ccccc2)Nc2c(C(=O)NC(c3ccc(C(F)(F)F)cc3)(C3CCCCC3)C3CCCCC3)cnn21 (stereo not drawn),150,,
O=C(NC(c1ccccc1)c1ccccc1)c1cnn2c1N[C@H](c1ccccc1)C[C@@H]2C(F)(F)F,380,,
CCOC(=O)c1ccc(C(CC)(CC)NC(=O)c2cnn3c2NC(c2ccccc2)CC3(C)C)cc1 (stereo not drawn) [listing 2 of 2 here],,,microsomal CLint [2]: 138 µL/min/mg; microsomal CLint [3]: 91 µL/min/mg
CCC(=O)Oc1ccc(C(CC)(CC)NC(=O)c2cnn3c2NC(c2ccccc2)CC3(C)C)cc1 (stereo not drawn),12,,
CCC(CC)(NC(=O)c1cnn2c1NC(c1ccccc1)CC2(C)C)c1ccccc1 (stereo not drawn),3.4,22.3,microsomal CLint [2]: 215 µL/min/mg; microsomal CLint [3]: 209 µL/min/mg
CCC(CC)(NC(=O)c1cnn2c1NC(c1ccccc1)CC2(C)C)c1ccc(Cl)cc1.Cl (stereo not drawn),,126,Cmax [9]: 374 ng/mL; Tmax [10]: 0.67 h; AUC(0-t) at 24 h [11]: 2460 ng·h/mL; MRT [12]: 5.65 h
CCC(CC)(NC(=O)c1cnn2c1NC(c1ccccc1)CC2(C)C)c1cccc(Cl)c1 (stereo not drawn),17,,
CC(C)C(NC(=O)c1cnn2c1NC(c1ccccc1)CC2(C)C)(c1ccc(C(F)(F)F)cc1)C(C)C (stereo not drawn),30,,
CCC(CC)(NC(=O)c1cnn2c1NC(c1ccccc1)CC2(C)C)c1ccc(C(F)(F)F)cc1 (stereo not drawn),7.6,4.6,microsomal CLint [2]: 13 µL/min/mg; microsomal CLint [3]: 14 µL/min/mg; Papp [5]: 32.7 10^-6 cm/s; Papp [6]: 24.2 10^-6 cm/s
CC(C)(NC(=O)c1cnn2c1NC(c1ccccc1)CC2(C)C)c1ccc(C(F)(F)F)cc1 (stereo not drawn),3.5,,

# Reference: ChEMBL document CHEMBL1687906, “Discovery of novel and potent orally active calcium-sensing receptor antagonists that stimulate pulselike parathyroid hormone secretion: synthesis and structure-activity relationships of tetrahydropyrazolopyrimidine derivatives” (J Med Chem, 2011)
